Article PMC3356170 (International Journal of Nanomedicine, 2012)

Experiments:
[1] = Pharmacokinetics of two formulations in rats; format: in vivo, Sprague-Dawley (SD) rats
Summary of the method: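 SD rats (N = 6 per group) received 5 mg/kg intravenously or orally, dissolved in 0.9% NaCl. Blood was taken at set time points and centrifuged (3500 rpm, 10 min). Plasma (180 μL) was mixed with cantharidin internal standard and methanol (800 μL) and spun at 10,000 rpm for 10 min. NCTD was measured by LC-MS/MS (C18, 35°C; MRM m/z 185.0→141.1) against matrix-matched calibration from 0.1025 to 10.25 μg/mL, using peak-area ratio to internal standard. Group means gave parameters.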

[2] = Tissue distribution and elimination in mice; format: in vivo, ICR mice; conditions: after intravenous administration (table title)
Summary of the method: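 ICR mice (six per group) were used. Blood was drawn from the eye socket vein at each sampling time. After cervical dislocation, heart, liver, kidney, spleen and lung were excised, rinsed in saline, blotted and weighed. Bile was taken from the gall bladder by syringe. Tissues and fluids were homogenized and processed as for plasma. NCTD was quantified by LC-MS/MS.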

[3] = Survival time and urine output of dosed rats; format: in vivo
[4] = intravenous administration (5 mg/kg), N = 6, mean ± SD
[5] = oral administration (5 mg/kg), N = 6, mean ± SD

Question: For `O=C1OC(=O)[C@H]2[C@@H]1[C@@H]1CC[C@H]2O1` [NCTD, Norcantharidin], which AUC0-t [1, 4] is on record?
Answer: Its AUC0-t is 9790 ± 1260 ng·h/mL.

Question: And the “AUC0-∞” value [1, 4]?
Answer: The value was 10770 ± 2340 ng·h/mL.

Question: What about the CL [1, 4] of the same compound?
Answer: Its CL is 0.12 ± 0.02 L/h.

Question: And the MRT [1, 4]?
Answer: Its MRT is 0.34 ± 0.10 h.

Question: What about the Vd [1, 4] of the same compound?
Answer: Its Vd is 0.82 ± 0.45 L/kg.

Question: And the “t1/2(α) distribution half-life” value [1, 4]?
Answer: Its value is 0.26 ± 0.06 h.

Question: And the “t1/2(β)” value [1, 4]?
Answer: The value was 2.63 ± 0.82 h.

Question: And the AUC0-t [1, 5]?
Answer: Its AUC0-t is 3850 ± 660 ng·h/mL.

Question: And the “AUC0-∞” value [1, 5]?
Answer: Its value is 3870 ± 690 ng·h/mL.

Question: And the CL [1, 5]?
Answer: Its CL is 0.32 ± 0.05 L/h.

Question: What about the Cmax [1, 5] of the same compound?
Answer: The Cmax was 1210 ± 230 ng/mL.

Question: And the MRT [1, 5]?
Answer: The MRT was 5.49 ± 4.58 h.

Question: And the Tmax [1, 5]?
Answer: Its Tmax is 1.50 ± 0.44 h.

Question: And the Vd [1, 5]?
Answer: Its Vd is 9.48 ± 6.59 L/kg.

Question: And the “t1/2(a)” value [1, 5]?
Answer: Its value is 0.56 ± 0.43 h.

Question: And the “t1/2(α)” value [1, 5]?
Answer: Its value is 0.72 ± 0.68 h.

Question: And the “t1/2(β)” value [1, 5]?
Answer: Its value is 5.08 ± 4.79 h.

Question: What about the oral bioavailability ([1]; oral versus intravenous administration, 5 mg/kg) of the same compound?
Answer: The oral bioavailability was 39.3%.

Question: What about the “Te (targeted efficiency)” value ([2]; Bile) of the same compound?
Answer: The value was 2.33.

Question: What about the “Te (targeted efficiency)” value ([2]; Blood) of the same compound?
Answer: Its value is 30.74.

Question: What about the “Te (targeted efficiency)” value ([2]; Heart) of the same compound?
Answer: Its value is 14.99.

Question: What about the “Te (targeted efficiency)” value ([2]; Kidney) of the same compound?
Answer: Its value is 11.72.

Question: What about the “Te (targeted efficiency)” value ([2]; Liver) of the same compound?
Answer: Its value is 10.07.

Question: What about the “Te (targeted efficiency)” value ([2]; Lung) of the same compound?
Answer: The value was 22.72.

Question: What about the “Te (targeted efficiency)” value ([2]; Spleen) of the same compound?
Answer: Its value is 7.44.

Question: And the “survival time of rats” value ([3]; NCTD group)?
Answer: Its value is “about 24 hours”.

Question: What about the “urine output compared with normal rats” value ([3]; after dosing) of the same compound?
Answer: Its value is “one-third of normal”.
